TDP2 inh: human TDP2 enzyme inhibitors, primary screen, biochemical, epi absorbance, recombinant enzyme | Tyrosyl-DNA phosphodiesterase 2 (Homo sapiens), O95551 | T5PNP hydrolysis, p-nitrophenol absorbance 415 nm | inhibition, % at 12.8 µM | 370,000 tested, 0.34% active | AID 720702, 2013;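 active = inhibition above the mean of all tested compounds plus 3 SD, set per campaign, cut at about 25% in these data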;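 note: 0% = DMSO with enzyme and 100% = buffer with substrate but no TDP2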
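Material: recombinant human TDP2; quantity: TDP2 enzyme at 120 nM final; medium: Tris-HCl pH 7.5 with MgCl2; compound: single concentration, 12.8 µM nominal, with 1% DMSO; incubation: 2 h enzyme incubation at 37 °C; signal: epi absorbance; measure: percent inhibition; benchmarks: high control without enzyme, low control DMSO plus TDP2; repeats: singlicate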
PRMT1 inh: PRMT1 methyltransferase inhibitors, primary screen, biochemical, fluorescence polarization | Protein arginine N-methyltransferase 1 (Homo sapiens), Q99873 | recombinant PRMT1, activity-based probe fluorescence polarization | inhibition, % at 2.79 µM | 370,000 tested, 1.3% active;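 active = inhibition above about 21% made by adding two undisclosed values, limit read from the data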
Target sequence (Q99873 whole entry, looked up): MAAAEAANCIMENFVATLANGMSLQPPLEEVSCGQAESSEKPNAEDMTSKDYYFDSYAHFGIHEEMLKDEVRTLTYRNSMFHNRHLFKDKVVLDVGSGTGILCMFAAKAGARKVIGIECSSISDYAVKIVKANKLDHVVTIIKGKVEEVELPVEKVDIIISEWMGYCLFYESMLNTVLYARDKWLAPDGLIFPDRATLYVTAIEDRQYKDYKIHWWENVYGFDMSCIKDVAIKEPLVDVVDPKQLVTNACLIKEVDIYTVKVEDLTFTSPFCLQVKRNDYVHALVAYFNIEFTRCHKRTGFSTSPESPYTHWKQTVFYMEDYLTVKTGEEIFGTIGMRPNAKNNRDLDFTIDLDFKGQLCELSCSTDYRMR
CTSL1 counter: Fasciola hepatica cathepsin L1 inhibitors, primary screen, counter-screen for PFM18AAP inhibitor project, biochemical, QFRET, fluorogenic peptide substrate | recombinant F. hepatica cathepsin L1, Z-Leu-Arg-MCA fluorescence | inhibition, % at 5.96 µM | 300,000 tested, 0.49% active | AID 1906, 2009;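 active = inhibition above the mean of all tested compounds plus 3 SD, set per screening campaign, cut at about 17% in these data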;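 note: 0% = plate median of test compound wells and 100% = 1 µM Z-Phe-Ala-diazomethylketone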
PAD4 inh: human PAD4 inhibitors, primary screen, biochemical, fluorescence polarization, 1536-well format; recombinant PAD4, RCA probe fluorescence polarization; AID 485272, 2010; Protein-arginine deiminase type-4 (Homo sapiens), Q9UM07; 330,000 tested, 0.41% active; inhibition, % at 6.36 µM;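 active = percent inhibition above a cutoff equal to the mean of all tested compounds plus 3 SD, cut at about 15% in these data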;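 note: 0% = PAD4 with RCA probe and DMSO and 100% = probe without PAD4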
GSTO1 counter: inhibitors of recombinant GSTO1, primary screen, counter-screen for RBBP9 inhibitor project, biochemical, fluorescence polarization; activity-based probe fluorescence polarization; 300,000 tested, 1.1% active; inhibition, % at 5.96 µM; Glutathione S-transferase omega-1 (Homo sapiens), P78417;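 active = inhibition above the campaign mean inhibition plus 3 SD, cut at about 35% in these data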;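 note: 0% = GSTO1-1 with DMSO and 100% = wells lacking GSTO1-1 enzyme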
Target sequence (P78417 whole entry, looked up): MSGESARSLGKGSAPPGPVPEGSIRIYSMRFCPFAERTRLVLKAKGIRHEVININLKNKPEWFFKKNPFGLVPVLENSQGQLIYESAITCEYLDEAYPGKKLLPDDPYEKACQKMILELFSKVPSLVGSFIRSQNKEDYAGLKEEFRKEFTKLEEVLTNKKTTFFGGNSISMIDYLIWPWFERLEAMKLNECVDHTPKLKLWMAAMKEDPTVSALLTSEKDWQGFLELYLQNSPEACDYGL
PRMT1 inh conf: PRMT1 methyltransferase inhibitors, confirmation, biochemical, fluorescence polarization, triplicate. shares compounds with PRMT1 inh. recombinant His-PRMT1, activity-based probe fluorescence polarization. inhibition, % at 2.79 µM. 3,300 tested, 42% active;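 active = mean inhibition across replicates above the hit cutoff derived for the earlier primary screen, cut at about 22% in these data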
Active calls of the source: *; . = no result shown. Only some compounds are listed: those with a hit (about 2.5% of all), similar ones and a draw of the others.

SMILES	TDP2 inh	PRMT1 inh	CTSL1 counter	PAD4 inh	GSTO1 counter	PRMT1 inh conf
O=[N+]([O-])c1c(Nc2cccc(O)c2)cc(Cl)c2nonc12	-9	60*	2	3	5	58*
CC(=NNC(=S)N1CCCCCC1)c1cccc2cccnc12	-1	26*	.	.	.	9
COC(=O)c1ccc(C)c(NC(=O)CSc2sc3c(O)cc(=O)[nH]c3c2C#N)c1	-4	49*	0	-6	11	10
CC1=CC(=O)C(Sc2ccc(C)cc2)=CC1=O	-14	88*	.	.	.	95*
Cc1cccc(N2C(=O)CC(n3ccnc3)C2=O)c1C (centres undefined)	-13	36*	-2	0	10	6
CCOC(=O)CC(=O)Nc1c(C)cc(C)cc1C	.	.	-4	0	-5	.
Cc1ccc(/C=N/n2c(-c3cccs3)n[nH]c2=S)cc1	-2	25*	0	4	-14	13
CC(=O)Nc1ccc(OCC(C)CN2CCC(C(O)(c3ccccc3)c3ccccc3)CC2)cc1 (centres undefined)	-5	-3	.	.	.	.
COc1c(C(C)(C)C)cc(S(=O)(=O)N2c3ccccc3C[C@H]2C)cc1C(C)(C)C	-6	-3	.	.	.	.
O=C(O)c1ccc(Nc2cc(Cl)c3nonc3c2[N+](=O)[O-])cc1	-9	63*	4	-1	-41	32*
Brc1ccc(-c2csc3[n+]2CCCCC3)cc1	6	28*	4	11	0	1
COC(=O)[C@]12C[C@H](CC(=O)NCc3cccc(C(F)(F)F)c3)C(=O)N(CCc3ccc(OC)c(OC)c3)C1=C[C@H](COCc1ccccc1)O[C@@H]2C	0	-3	.	.	.	.
CCOc1ccc(C(=S)N2CCN(C)CC2)cc1	-6	28*	-2	0	3	33*
CCN(CC)C(=O)CC[C@H]1CC[C@]2(CCCN(C(=O)c3cccnc3)C2)O1	-6	0	.	.	.	.
O=S(=O)(c1cc2ccccc2s1)n1c(CN2CCOCC2)nc2ccccc21	0	3	.	.	.	.
O=C(O)c1cccc(Nc2ccc3nonc3c2[N+](=O)[O-])c1	-26	13	-4	-3	2	.
FC(F)(F)c1ccccc1/C=N/Nc1ccccn1	1	-3	1	-3	0	.
O=C(O)c1cccc(NC2=C(Cl)C(=O)c3ccccc3C2=O)c1	0	8	.	.	.	.
CCCCNC[C@@]12CO[C@H](c3ccc(Cl)cc3)N1[C@@H](c1ccc(Cl)cc1)SC2	7	3	.	.	.	.
Cc1cc(OCC(C)CN2CCC(C(O)(c3ccccc3)c3ccccc3)CC2)ccc1Br (centres undefined)	-6	1	.	.	.	.
CN1Cc2c(N)cccc2C(c2ccccc2)C1 (centres undefined)	1	44*	3	2	6	8
Cc1cc(N(CN2CCCC2=O)C(=O)c2ccc(F)cc2)no1	2	17	-20	0	4	.
COc1ccc(N2C(=O)C(Cl)=C(N3CCOCC3)C2=O)cc1	16	13	14	4	-2	.
CN(C(=O)CNC(=O)c1ccccc1OCC(=O)Nc1ccc(I)cc1)c1ccccc1	-4	31*	.	.	.	-3
CC[N+]1(C)CCC(O)(c2ccc(OC)cc2)C(C(=O)c2ccc(OC)cc2)C1 (centres undefined)	8	26*	.	.	.	13
SMILES	TDP2 inh	PRMT1 inh	CTSL1 counter	PAD4 inh	GSTO1 counter	PRMT1 inh conf
Cc1coc2c1C(=O)C(=O)c1c-2ccc2c1CCCC2(C)C	10	17	16	-1	28	.
CC(=O)Nc1ccc(SC[C@H](Cc2ccccc2)N2CC[C@@H](C(C)(C)C)CCC2=O)cc1	-28	52*	.	6	.	39*
O=C(Cc1ccccc1)Nc1nc(=O)c2ccccc2s1	-9	48*	1	1	14	4
Cc1ccc(OCC(=O)OCC(=O)NC2CCS(=O)(=O)C2)cc1C (centres undefined)	4	4	.	.	.	.
CCOC(=O)c1ccc(NC(=S)N2CCSC2c2ccc(OC)cc2)cc1 (centres undefined)	2	88*	4	-3	-4	4
O=C(NC1CCN(Cc2ccccc2)CC1)c1cc(S(=O)(=O)N2CCOCC2)ccc1Cl	1	113*	.	.	.	5
O=c1c2ccc(F)cc2sn1-c1ccccc1	-1	80*	.	.	.	94*
O=C(CSc1nc2c(sc3ccccc32)c(=O)n1CCCN1CCCC1)NCc1ccco1	-5	27*	-4	-5	-8	11
COC(=O)C1CN(Cc2cn(CCC3OCCO3)nn2)CCS(=O)(=O)N1Cc1ccc(Cl)cc1 (centres undefined)	1	7	.	.	.	.
O=C(O)CCSCC(=O)c1ccc2c(c1)OCCO2	-8	32*	-7	-2	6	4
COc1ccccc1OCC(=O)N/N=C/C=C/c1ccc([N+](=O)[O-])o1	-17	25*	-1	-5	18	9
COc1ccc(C2SCCN2C(=S)Nc2ccc(F)cc2)cc1 (centres undefined)	1	58*	-1	-7	0	2
CCc1nnc(NS(=O)(=O)c2ccc(N=Cc3c(C)[nH]n(-c4ccc(Cl)cc4)c3=O)cc2)s1	13	5	-5	-18	16	.
Cc1ccc(C2C3=C(CCCC3=O)Nc3[nH]c(=S)[nH]c(=O)c32)cc1 (centres undefined)	-6	17	4	-2	3	.
CC(=O)Nc1ccc(C=NNc2ccc(S(=O)(=O)Nc3ccccc3C(=O)O)cc2[N+](=O)[O-])cc1	3	11	.	5	.	.
OCCn1c(-c2ccc3c(c2)OCO3)csc1=Nc1ccccc1	3	32*	4	5	4	1
Cc1ccc2[nH]c(=O)c(C(c3nnnn3C3CCCC3)N3CCCc4ccccc43)cc2c1 (centres undefined)	-12	35*	-3	0	6	-3
Cc1[nH]c(=S)sc1Cc1ccc(Cl)c(Cl)c1	3	13	-4	0	-4	.
C[C@H](O)[C@@H]1CN2CCc3ccc(N4CCOCC4)cc3[C@@H]2C[C@@H]1N(C)CC1CCCCC1	-10	2	.	.	.	.
CCOC(=O)CC[C@@H]1CC[C@]2(CCCN(C(=O)C3CCCC3)C2)O1	4	-1	.	.	.	.
CC(=O)OCC1=C(C(=O)O)N2C(=O)C(NC(=O)c3ccc(COc4cccc(Cl)c4Cl)o3)C2SC1 (centres undefined)	20	37*	-1	-4	-12	13
CC(C)Nc1nc(NCCN2CCNC2=O)c2sccc2n1	1	40*	.	.	.	-6
C=CCn1c(NCCO)nc2sc3c(c2c1=O)CCC3	-3	33*	-1	-4	3	1
O=C(CSc1nc2ccc(Cl)cc2[nH]1)NCc1ccco1	12	3	0	-4	14	.
Cc1occc1-c1nnc(SCC(=O)Nc2ccccn2)n1-c1ccccc1	8	-1	.	.	.	.
